Data set [1] concerns the target T1, Prostaglandin E2 receptor EP3 subtype (Homo sapiens, UniProt P43115).
T1 sequence (P43115 whole entry): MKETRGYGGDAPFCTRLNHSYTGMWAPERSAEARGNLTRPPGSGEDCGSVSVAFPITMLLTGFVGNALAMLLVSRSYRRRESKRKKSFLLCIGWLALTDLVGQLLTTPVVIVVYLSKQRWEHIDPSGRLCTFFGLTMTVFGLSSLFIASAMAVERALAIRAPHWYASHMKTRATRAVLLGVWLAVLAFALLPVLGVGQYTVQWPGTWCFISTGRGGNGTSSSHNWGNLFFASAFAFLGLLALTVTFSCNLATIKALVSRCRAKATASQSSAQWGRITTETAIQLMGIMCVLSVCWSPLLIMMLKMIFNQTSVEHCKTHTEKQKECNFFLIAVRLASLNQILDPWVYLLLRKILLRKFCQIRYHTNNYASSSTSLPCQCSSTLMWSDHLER
In words: Displacement of [3H]PGE-2 from human Prostanoid EP3 receptor. For orientation: In a radioligand displacement assay an active substance lowers the binding of a labelled ligand.

The target of data set [2] is Prostaglandin E2 receptor EP2 subtype (Homo sapiens, UniProt P43116). In words: Displacement of [3H]-PGE-2 from human Prostanoid EP2 receptor.
Prostaglandin E2 receptor EP2 subtype, sequence (P43116 whole entry): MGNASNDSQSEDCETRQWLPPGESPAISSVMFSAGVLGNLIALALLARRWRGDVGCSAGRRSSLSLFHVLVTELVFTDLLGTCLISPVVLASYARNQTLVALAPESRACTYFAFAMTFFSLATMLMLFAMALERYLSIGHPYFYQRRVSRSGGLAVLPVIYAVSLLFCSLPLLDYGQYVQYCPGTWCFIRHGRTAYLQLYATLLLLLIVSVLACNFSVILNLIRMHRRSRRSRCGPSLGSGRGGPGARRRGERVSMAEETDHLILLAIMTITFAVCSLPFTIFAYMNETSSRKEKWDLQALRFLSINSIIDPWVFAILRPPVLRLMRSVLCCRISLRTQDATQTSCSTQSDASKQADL
For data set [3], the target named is T2, Prostaglandin E2 receptor EP1 subtype (Homo sapiens, UniProt P34995).
T2 sequence (P34995 whole entry): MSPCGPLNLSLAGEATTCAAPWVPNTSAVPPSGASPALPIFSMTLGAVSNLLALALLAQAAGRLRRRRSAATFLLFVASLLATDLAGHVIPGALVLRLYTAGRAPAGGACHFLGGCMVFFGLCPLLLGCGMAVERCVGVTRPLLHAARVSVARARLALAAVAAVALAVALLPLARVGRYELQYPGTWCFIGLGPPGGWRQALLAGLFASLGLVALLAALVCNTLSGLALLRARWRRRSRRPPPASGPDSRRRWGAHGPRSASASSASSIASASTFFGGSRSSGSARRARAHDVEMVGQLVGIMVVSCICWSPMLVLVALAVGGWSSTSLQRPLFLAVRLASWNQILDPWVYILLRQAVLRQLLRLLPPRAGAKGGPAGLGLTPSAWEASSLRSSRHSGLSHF
The data set is described as follows: Displacement of [3H]PGE-2 from human Prostanoid EP1 receptor.

The target of data set [4] is Prostaglandin F2-alpha receptor (Homo sapiens, UniProt P43088). The data set is described as follows: Displacement of [3H]PGF-2 from human Prostanoid FP receptor.
Prostaglandin F2-alpha receptor, sequence (P43088 whole entry): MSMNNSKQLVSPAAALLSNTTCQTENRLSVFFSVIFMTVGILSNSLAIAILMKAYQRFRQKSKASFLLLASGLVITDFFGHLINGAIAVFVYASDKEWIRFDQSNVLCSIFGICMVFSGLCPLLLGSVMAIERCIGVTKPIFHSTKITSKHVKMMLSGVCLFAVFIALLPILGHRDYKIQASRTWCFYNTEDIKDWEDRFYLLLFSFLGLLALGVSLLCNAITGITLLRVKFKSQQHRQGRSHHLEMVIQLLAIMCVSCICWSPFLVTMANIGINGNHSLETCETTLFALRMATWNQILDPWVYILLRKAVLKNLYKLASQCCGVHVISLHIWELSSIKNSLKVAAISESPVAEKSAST
A further data set has as its target T3, Thromboxane A2 receptor (Homo sapiens, UniProt P21731).
T3 sequence (P21731 whole entry): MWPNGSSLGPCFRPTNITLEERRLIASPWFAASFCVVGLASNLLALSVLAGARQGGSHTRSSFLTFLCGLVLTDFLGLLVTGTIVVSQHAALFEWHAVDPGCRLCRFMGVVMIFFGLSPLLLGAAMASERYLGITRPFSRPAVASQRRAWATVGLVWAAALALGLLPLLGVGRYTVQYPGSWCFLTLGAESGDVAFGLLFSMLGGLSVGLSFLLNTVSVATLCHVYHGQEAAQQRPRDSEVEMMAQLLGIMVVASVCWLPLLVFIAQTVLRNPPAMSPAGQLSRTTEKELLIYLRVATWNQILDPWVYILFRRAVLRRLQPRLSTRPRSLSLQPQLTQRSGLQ
In words: Displacement of [3H]SQ-29,548 from human Prostanoid TP receptor.

In data set [5] the target is T4, Prostaglandin D2 receptor (Homo sapiens, UniProt Q13258).
T4 sequence (Q13258 whole entry): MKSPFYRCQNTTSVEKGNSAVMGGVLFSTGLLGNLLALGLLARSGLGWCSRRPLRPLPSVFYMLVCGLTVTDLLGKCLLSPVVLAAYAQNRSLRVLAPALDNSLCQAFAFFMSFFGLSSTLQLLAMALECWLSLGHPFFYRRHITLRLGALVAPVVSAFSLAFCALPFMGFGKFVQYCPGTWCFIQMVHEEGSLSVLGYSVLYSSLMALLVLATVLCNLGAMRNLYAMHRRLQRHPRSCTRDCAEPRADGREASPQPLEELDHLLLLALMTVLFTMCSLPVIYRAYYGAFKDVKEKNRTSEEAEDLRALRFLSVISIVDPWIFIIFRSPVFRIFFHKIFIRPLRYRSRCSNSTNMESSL
In words: Displacement of [3H]PGD-2 from human Prostanoid DP receptor.

The next data set deals with Prostacyclin receptor (Homo sapiens, UniProt P43119). In words: Displacement of [3H]iloprost from human Prostanoid IP receptor. The gist of the method:
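Competitive radioligand binding using cloned human IP receptor, measuring displacement of [3H]-iloprost.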

Data set [6] deals with Prostaglandin E2 receptor EP4 subtype (Homo sapiens, UniProt P35408). In words: Displacement of [3H]PGE-2 from human Prostanoid EP4 receptor.
Prostaglandin E2 receptor EP4 subtype, sequence (P35408 whole entry): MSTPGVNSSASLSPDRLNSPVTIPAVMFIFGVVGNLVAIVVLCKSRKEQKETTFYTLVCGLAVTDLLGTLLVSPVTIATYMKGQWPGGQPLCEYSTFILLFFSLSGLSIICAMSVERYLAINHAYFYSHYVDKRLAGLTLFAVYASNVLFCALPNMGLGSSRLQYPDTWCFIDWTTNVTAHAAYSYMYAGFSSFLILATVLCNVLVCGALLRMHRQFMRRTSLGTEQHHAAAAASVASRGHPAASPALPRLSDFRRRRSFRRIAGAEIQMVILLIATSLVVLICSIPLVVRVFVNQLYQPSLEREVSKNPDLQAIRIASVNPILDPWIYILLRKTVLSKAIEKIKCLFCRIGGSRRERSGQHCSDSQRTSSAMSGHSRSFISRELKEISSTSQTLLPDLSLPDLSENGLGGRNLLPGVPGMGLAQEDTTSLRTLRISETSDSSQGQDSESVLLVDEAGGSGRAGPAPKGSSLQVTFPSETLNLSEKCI
The test system of another data set is Cell line. The data set is described as follows: Inhibition concentration against ADP-induced platelet aggregation using human platelet rich plasma. The class given is functional, cell-based. The method, boiled down:
(§1)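 Functional IP agonism was measured as inhibition of ADP-induced aggregation in platelet-rich plasma from human, rat, dog or monkey. IC50 was taken from the inhibition of aggregation.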

For the next data set, the species on record is Rattus norvegicus. The data set is described as follows: Inhibition concentration against ADP-induced platelet aggregation using rat platelet rich plasma. The data set is classed as functional. The gist of the method: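 Aggregation was induced with ADP in rat platelet-rich plasma, and IC50 was taken from inhibition of aggregation. Values are the mean of two or three experiments.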

The species entered for a further data set is Canis familiaris. In words: Inhibition concentration against ADP-induced platelet aggregation using dog platelet rich plasma. The conditions noted are these: Canis lupus familiaris. The data set is classed as functional. The gist of the method: as §1
A short description of data set [7]: Half life in rat after intravenous administration at 10 mg/kg dose. The class given is ADME, organism-based. The arrangement: dose 10 mg/kg, route intravenous. The note with it: in vivo.
Data set [8] is described as follows: Maximum concentration in rat after oral administration at 10 mg/kg dose. The class given is ADME, organism-based. The arrangement: dose 10 mg/kg, route oral. The conditions noted are these: in vivo.
Data set [9] can be described thus: Total clearance in dog after intravenous administration at 0.32 mg/kg dose. The data set is classed as ADME, organism-based, Canis lupus familiaris. The arrangement: dose 0.32 mg/kg, route intravenous. The note with it: in vivo, read-out: CLtot.
A short description of data set [10]: Total clearance in rat after intravenous administration at 10 mg/kg dose. The class given is ADME, organism-based. Details: dose 10 mg/kg, route intravenous. The note with it: in vivo, read-out: CLtot.
In the next data set the test system is Monkey. In words: Inhibition concentration against ADP-induced platelet aggregation using monkey platelet rich plasma. The conditions noted are these: Cercopithecidae. The data set is classed as functional. The method, boiled down:
as §1

Data set [11] is described as follows: Area under curve in rat after oral administration at 10 mg/kg dose. The class given is ADME, organism-based. The arrangement: dose 10 mg/kg, route oral. The note with it: in vivo.
Data set [12] in a line: Bioavailability in rat after […] administration at 10 mg/kg dose. The note with it: in vivo, read-out: Ba. The data set is classed as ADME, organism-based.
A further data set relates to dog (Canis familiaris). In words: Area under curve in dog after oral administdogion at 0.32 mg/kg dose. The note with it: in vivo.

Prostacyclin receptor, sequence (P43119 whole entry): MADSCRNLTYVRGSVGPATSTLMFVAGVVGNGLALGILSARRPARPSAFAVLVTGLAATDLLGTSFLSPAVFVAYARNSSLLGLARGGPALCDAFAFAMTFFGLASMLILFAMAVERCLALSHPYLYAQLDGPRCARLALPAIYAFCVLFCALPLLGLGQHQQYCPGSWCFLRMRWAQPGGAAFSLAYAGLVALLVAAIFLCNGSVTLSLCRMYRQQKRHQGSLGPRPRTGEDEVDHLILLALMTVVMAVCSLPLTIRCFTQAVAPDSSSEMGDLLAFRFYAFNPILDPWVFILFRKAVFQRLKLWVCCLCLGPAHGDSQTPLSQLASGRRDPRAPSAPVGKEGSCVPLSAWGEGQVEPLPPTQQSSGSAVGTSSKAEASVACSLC

A word on the Ki: it is a dissociation constant, usually derived from enzyme kinetics or from competition with a known ligand. For the molecule `O=C(O)COc1cccc(C[C@@H]2CCCC=C2c2nc(-c3ccccc3)c(-c3ccccc3)o2)c1`, the Ki in data set [1] is 6800 nM; in [2], over 1000 nM; in data set [3], over 1000 nM; in [4], over 1000 nM; at Thromboxane A2 receptor, over 1000 nM; in [5], over 1000 nM.
Take `O=C(O)COc1cccc2c1CCC[C@H]2N1CCC[C@@H]1c1nc(-c2ccccc2)c(-c2ccccc2)o1`: the Ki in data set [1] was over 10000 nM; in data set [2], over 1000 nM; in data set [3] it was over 1000 nM; in data set [4] it was over 1000 nM; at Prostacyclin receptor it was 12 nM; in data set [6], over 10000 nM. Besides, the Ki (on Thromboxane A2 receptor; in data set [5]) was over 1000 nM throughout.
By IC50 is commonly meant the concentration at which inhibition is half-maximal. Usually half-life stands for the time in which the quantity being followed falls by half. As usually defined, the Cmax is the peak of the concentration-time curve. Broadly, the AUC is the area under the concentration-time curve, a measure of exposure. As to `O=C(O)COc1cccc2c1CC[C@](O)(COC(=O)N(c1ccccc1)c1ccccc1)C2`, the Ki in data set [1] was 8200 nM; in [2], over 10000 nM; in data set [3], 9600 nM; in data set [4], over 10000 nM; at Prostacyclin receptor, 8.9 nM; in [6] it was over 10000 nM. Moreover, the Ki at Thromboxane A2 receptor is over 10000 nM; in data set [5], 2300 nM. Moreover, the IC50 in the data set with Cell line turned out to be 18 nM; in the data set listed under Rattus norvegicus, 1400 nM; in the data set listed under Canis familiaris, 480 nM; in the data set with Monkey it was 13 nM. The same molecule showed a half-life in [7] of 1.81 h. For the same molecule, the Cmax in data set [8] is 342 ng/mL. In addition, the clearance was determined as 2.31 mL/min/kg in data set [9] and 38 mL/min/kg in [10]. Further, the AUC was determined as 1590 ng·h/mL in data set [11] and 2200 ng·h/mL in the data set on dog (Canis familiaris). In data set [12], the bioavailability came out at 38%.
With `O=C(O)COc1cccc2c1CCC(COC(=O)N(c1ccccc1)c1ccccc1)=C2`, the IC50 in the data set on Cell line is 91 nM; in the data set filed under Rattus norvegicus, over 10000 nM.
As to `O=C(O)COc1cccc2c1CCC(COC(=O)N(c1ccccc1)c1ccccc1)C2` (stereo not given), the Ki in [1] was 1900 nM; in [2], over 1000 nM; in data set [3], over 1000 nM; at Prostacyclin receptor it was 140 nM; in [6], over 10000 nM. The IC50 was 53 nM in the data set with Cell line and over 10000 nM in the data set filed under Rattus norvegicus.
Consider `O=C(O)COc1cccc2c1CC[C@H](COC(=O)N(c1ccccc1)c1ccccc1)[C@H]2O`, for which the values for the IC50 with Cell line and in the data set filed under Rattus norvegicus were 3200 nM and over 10000 nM, respectively.
The matching figures for `O=C(O)COc1cccc2c1CC[C@](O)(COC(=O)N(c1ccccc1)c1ccccc1)[C@H]2O`: 1300 nM and over 10000 nM.
The matching figures for `O=C(O)COc1cccc2c1CC[C@@](O)(COC(=O)N(c1ccccc1)c1ccccc1)C2`: 270 nM and over 10000 nM.
As to `O=C(O)COc1cccc2c1CC[C@](O)(COC(=O)N(c1ccccc1)c1ccccc1)C2O` (single isomer, unassigned), the Ki was over 10000 nM in [1]; over 1000 nM in data set [2]; over 1000 nM in data set [3]; 110 nM on Prostacyclin receptor; over 10000 nM in data set [6]. For the same molecule, the half-maximal inhibitory concentration (IC50) in the data set with Cell line is 5.8 nM; in the data set filed under Rattus norvegicus it was 7400 nM.
Turning to `O=C(O)COc1cccc2c1CC[C@H](COC(=O)N(c1ccccc1)c1ccccc1)C2O` (single isomer, unassigned), the IC50 in the data set on Cell line is 170 nM; in the data set listed under Rattus norvegicus, over 10000 nM.
The matching figures for `CCC/C(CC1CCc2c(cccc2OCC(=O)O)C1)=N\OC(c1ccccc1)c1ccccc1` (stereo not given) [AP-227]: 150 nM and 5600 nM.
In the data set on Cell line, `CC#CCC(C)[C@H](O)/C=C/[C@@H]1[C@H]2C/C(=C/CCCC(=O)O)C[C@H]2C[C@H]1O` (stereo not given in full) [ILOPROST] registered an IC50 of 2.5 nM.

Values taken from ChEMBL document CHEMBL1139629 (Bioorg Med Chem Lett, 2005).
